We go through two compounds from BindingDB's records for doi:10.1021/ml100053y (2010).

The target in the assay is T1, 5-hydroxytryptamine receptor 1A (Homo sapiens, UniProt P08908).
T1 sequence (P08908 whole entry): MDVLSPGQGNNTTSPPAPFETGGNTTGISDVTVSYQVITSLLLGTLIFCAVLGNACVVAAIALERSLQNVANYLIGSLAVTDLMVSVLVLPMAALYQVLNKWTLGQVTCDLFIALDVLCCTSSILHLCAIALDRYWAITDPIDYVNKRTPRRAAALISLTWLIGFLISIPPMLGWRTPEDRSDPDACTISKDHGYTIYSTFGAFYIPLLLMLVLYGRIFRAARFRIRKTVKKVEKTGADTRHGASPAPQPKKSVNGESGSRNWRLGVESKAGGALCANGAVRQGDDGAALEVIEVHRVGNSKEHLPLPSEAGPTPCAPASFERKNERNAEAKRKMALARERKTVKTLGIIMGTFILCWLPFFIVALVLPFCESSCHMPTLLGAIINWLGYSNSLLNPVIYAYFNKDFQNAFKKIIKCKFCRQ
In words: Displacement of [3H]8-OH-DPAT from human 5HT1A receptor expressed in EBNA gene-positive HEK293 cells after 120 mins. An outline of the steps:
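Radioligand competition binding with [3H]-8-hydroxy-DPAT on membranes from transfected HEK-293 EBNA cells expressing h5-HT1AR. Buffer was 50 mM Tris-HCl, 0.5 mM MgSO4, pH 7.4. Ki was obtained from IC50 by the Cheng-Prusoff equation. Values are means ± SEM of 2–4 independent experiments, each run in triplicate.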
Background: Loss of bound radioactivity is the signal in a displacement assay; it reports binding, not function.

By Ki is commonly meant a measure of affinity in units of concentration, obtained from inhibition or displacement. Read a low Ki as tighter binding. As for `O=c1n(CCCCN2CCN(c3cccc4ccccc34)CC2)c(O)c2n1CCC2` [2-[4-(4-Naphthalen-1-yl-piperazin-1-yl)-butyl]-tetrahydro-pyrrolo[1,2-c]imidazole-1,3-dione], the Ki stood at 2.4 nM. That is a single-digit nanomolar value. For `CN(C)S(=O)(=O)c1ccc2cccc(N3CCN(CCCCn4c(O)c5n(c4=O)CCC5)CC3)c2c1` [8-{4-[4-(1,3-Dioxotetrahydro-1H-pyrrolo[1,2-c]imidazol-2(3H)-yl)butyl]piperazin-1-yl}-N,N-dimethylnaphthalene-2-sulfonamide] the value was 2.4 nM.
